A short description of series [1]: Intrinsic clearance in human liver microsomes at 1 uM after 40 mins by LC-MS/MS assay. The note with it: read-out: CLH. Type of series: ADME, microsome.
The nature of series [2]: (§1) Volume of distribution at steady state in rat at 0.5 mg/kg, iv. The note with it: in vivo, read-out: Vdss. Type of series: ADME, organism-based. In outline: (§2)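 Rats received 0.5 mg/kg iv as a solution in DMSO. Clearance, half-life and Vdss are taken from the plasma profile. Unbound clearance is total clearance divided by plasma fraction unbound.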
Series [3] can be described thus: Intrinsic clearance in rat liver microsomes at 1 uM after 40 mins by LC-MS/MS assay. Type of series: ADME, microsome. The note with it: read-out: CLH. For orientation: Liver microsomes are a subcellular fraction often used to study metabolism.
A short description of series [4]: (§3) Half life in rat at 0.5 mg/kg, iv. It counts as ADME, organism-based. The note with it: in vivo. In outline: as §2
A short description of series [5]: (§4) Volume of distribution at steady state in dog at […], iv. The note with it: in vivo, read-out: Vdss. Type of series: ADME, organism-based, Canis lupus familiaris.
A short description of series [6]: (§5) Clearance in rat at 0.5 mg/kg, iv. It counts as ADME, organism-based. The conditions noted are these: in vivo. In outline: as §2
The test system of series [7] is Rattus norvegicus. Kind of series: Unbound clearance in rat at 0.5 mg/kg, iv. Type of series: ADME, organism-based. The conditions noted are these: in vivo. In outline: as §2
The nature of series [8]: (§6) Half life in dog at […], iv. Type of series: ADME, organism-based, Canis lupus familiaris. The conditions noted are these: in vivo.
Series [9] can be described thus: Oral bioavailability in rat at 10 mg/kg. It counts as ADME, organism-based. The conditions noted are these: in vivo. In outline:
(§7)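 Single oral dose in solution in 1% Tween 80/2.0% HPMC, 97% water, pH 10 with KOH; rat 10 mg/kg, dog 2 mg/kg. Plasma profile gives AUC, tmax and %F.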

Series [10] in a line: (§8) Clearance in dog at […], iv. It counts as ADME, organism-based, Canis lupus familiaris. The conditions noted are these: in vivo.
Series [11] is described as follows: (§9) Oral bioavailability in dog at 2 mg/kg. It counts as ADME, organism-based, Canis lupus familiaris. The conditions noted are these: in vivo. In outline: as §7
Series [12] in a line: Intrinsic clearance in dog liver microsomes at 1 uM after 40 mins by LC-MS/MS assay. The note with it: read-out: CLH. Type of series: ADME, Canis lupus familiaris, microsome.
Series [13] relates to Canis familiaris. Description: Unbound clearance in dog at […], iv. Further: dose 0.25 mg/kg. Type of series: ADME, organism-based, Canis lupus familiaris. The note with it: in vivo.
Series [14] is described as follows: Chemical stability of compound in 1N NaOH assessed as amide bond hydrolysis at room temperature. It counts as physicochemical.
In series [15] the test system is Canis familiaris. Described as §9. The conditions noted are these: in vivo. It counts as ADME, organism-based, Canis lupus familiaris. In outline: as §7
Series [16] concerns Canis familiaris. Description: Drug metabolism in po dosed dog assessed as racemization after 24 hrs. The note with it: in vivo. Type of series: ADME, organism-based, Canis lupus familiaris. In outline:
(§10)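 A related atropisomeric analogue was dosed to preclinical species and checked in vivo for interconversion to the other atropisomer. Monkey iv, 1 h; rat iv, 1 h; dog po, 24 h; mouse po, 12 h.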

The subject of series [17] is Rattus norvegicus. Kind of series: Drug metabolism in iv dosed rat assessed as racemization after 1 hr. Type of series: ADME, organism-based. The note with it: in vivo. In outline:
as §10

For the next series, the system named is Mus musculus. Kind of series: Drug metabolism in po dosed mouse assessed as racemization after 12 hrs. It counts as ADME, organism-based. The note with it: in vivo. In outline: as §10
A further series has as its system Rhesus monkey. Kind of series: Drug metabolism in iv dosed monkey assessed as racemization after 1 hr. Type of series: ADME, organism-based, Macaca mulatta. The note with it: in vivo. In outline: as §10
A further series concerns Plasma. Kind of series: Plasma concentration in po dosed capsaicin-induced nociception pain C57BL/6 mouse model administered 4 hrs prior to capsaicin challenge. It counts as ADME, organism-based. The note with it: in vivo.
Series [18] is described as follows: Chemical stability of compound assessed as racemization in presence of HCL at 100 degC after 1 hr. Type of series: physicochemical. The note with it: buffer. In outline: (§11)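 Racemization of the atropisomer was followed in 10% HCl under two conditions: 37 °C for 24 h and 100 °C for 1 h.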
A short description of series [19]: Chemical stability of compound in toluene assessed as racemization at above 100 degC. It counts as physicochemical. In outline: (§12)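 Racemization kinetics of the atropisomer were examined in neutral media (toluene, water) and basic media (NaOH) with heating above 100 °C.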
Series [20] concerns Rattus norvegicus. The series is described as §1. Type of series: ADME, organism-based. The conditions noted are these: in vivo. In outline:
as §2

Series [21] can be described thus: Tmax in dog at 2 mg/kg, po. It counts as ADME, organism-based, Canis lupus familiaris. The conditions noted are these: in vivo. In outline: as §7
Series [22] is described as follows: AUC in dog at 2 mg/kg, po. Type of series: ADME, organism-based, Canis lupus familiaris. The note with it: in vivo. In outline:
as §7

For series [23], the system named is Rattus norvegicus. The series is described as §3. It counts as ADME, organism-based. The note with it: in vivo. In outline:
as §2

The subject of series [24] is Canis familiaris. Described as §4. The conditions noted are these: in vivo. Type of series: ADME, organism-based, Canis lupus familiaris.
For series [25], the system named is Rattus norvegicus. Described as §5. It counts as ADME, organism-based. The conditions noted are these: in vivo. In outline:
as §2

Series [26] is described as follows: Tmax in rat at 10 mg/kg, po. It counts as ADME, organism-based. The note with it: in vivo. In outline:
as §7

Series [27] in a line: Chemical stability of compound in NaOH assessed as racemization at above 100 degC. Type of series: physicochemical. In outline:
as §12

Series [28] has as its system Canis familiaris. The description is as §6. Type of series: ADME, organism-based, Canis lupus familiaris. The note with it: in vivo.
Series [29] is described as follows: AUC in rat at 10 mg/kg, po. The conditions noted are these: in vivo. It counts as ADME, organism-based. In outline:
as §7

In series [30] the test system is Canis familiaris. The description is as §8. It counts as ADME, organism-based, Canis lupus familiaris. The conditions noted are these: in vivo.
The nature of series [31]: Chemical stability of compound assessed as racemization in presence of HCL at 37 degC after 24 hrs. Type of series: physicochemical. The conditions noted are these: buffer. In outline:
as §11

A short description of series [32]: Chemical stability of compound in water assessed as racemization at above 100 degC. Type of series: physicochemical. The note with it: buffer. In outline: as §12

A word on the half-life: it is how long it takes for the measured level to halve. For orientation: clearance means the volume of plasma or blood freed of the substance per unit of time. For `COc1cc(-c2cccc(OC(F)F)c2)c(F)cc1-n1c(=O)ccc2cc(S(=O)(=O)Nc3ccon3)ccc21`, the microsomal CLint at 1 µM in series [1], in series [3] and in [12] was < 5 µL/min/mg throughout. The Vd in [2] is 2.2 L/kg; in series [5] it was 0.22 L/kg. Further, the half-life in series [4] was 1.8 h; in series [8], 11 h. For the same compound, the values for the clearance in series [6] and in series [10] were 15.2 mL/min/kg and 0.3 mL/min/kg, respectively. Also, the CL free in the series with Rattus norvegicus [7] came out at 3780 mL/min/kg; in the series with Canis familiaris [13] it was 43.3 mL/min/kg. For the same compound, the values for the bioavailability in [9] and in series [11] were 30% and 54%, respectively.
As to `COc1cc(C(F)(F)F)ccc1N1C(=O)COc2cc(S(=O)(=O)Nc3nccs3)ccc21`, in series [14], the Stability result is recorded as “Unstable”.
Take `COc1cc(-c2cccc(F)c2)c(Cl)cc1-n1c(=O)ccc2cc(S(=O)(=O)Nc3ccon3)cnc21`: the Stability entry is listed as “Unstable”.
As for `COc1cc(-c2cc(OC)c(-n3c(=O)ccc4cc(S(=O)(=O)Nc5ncccn5)ccc43)cc2F)ccc1Cl`, the microsomal CLint at 1 µM in series [1] was < 5 µL/min/mg; in series [3], 12 µL/min/mg; in series [12], < 5 µL/min/mg. For the same compound, the Vd in series [2] worked out at 1.3 L/kg; in [5] it was 0.47 L/kg. Further, the half-life in [4] is 2.4 h; in [8], 12 h. For the same compound, the clearance in [6] was 8.33 mL/min/kg; in series [10], 0.583 mL/min/kg. Besides, the CL free in the series with Rattus norvegicus [7] was 1670 mL/min/kg; in the series on Canis familiaris [13] it was 96.7 mL/min/kg. Moreover, the bioavailability in series [9] turned out to be 55%. Besides, the F in the series with Canis familiaris [15] is given as 157%.
`COc1cc(-c2ccc(F)c(C)c2)c(F)cc1-n1c(=O)ccc2cc(S(=O)(=O)Nc3ccon3)ccc21`: the Stability result is “Unstable”. Further, the microsomal CLint at 1 µM in series [1] amounted to 5 µL/min/mg. Besides, the Vd in series [2] was found to be 1.5 L/kg. Further, the Drug metabolism result with Canis familiaris [16] is listed as “Metabolite_Notdetected”. For the same compound, in the series on Rattus norvegicus [17], the Drug metabolism result was “Metabolite_Notdetected”. Further, the microsomal CLint at 1 µM in series [3] is 16 µL/min/mg. The Drug metabolism result in the series on Mus musculus is “Metabolite_Notdetected”. This compound also showed a half-life in series [4] of 1.9 h. Moreover, the Drug metabolism entry in the series on Rhesus monkey is listed as “Metabolite_Notdetected”. Besides, in series [5], the Vd came out at 0.32 L/kg. In series [6], this compound showed a clearance of 10.2 mL/min/kg. Moreover, the CL free in the series on Rattus norvegicus [7] came to 1680 mL/min/kg. The half-life in series [8] is 14 h. In addition, the bioavailability in series [9] is 67%. This compound also gave a clearance in series [10] of 0.283 mL/min/kg. Besides, the bioavailability in [11] turned out to be 116%. Further, the microsomal CLint at 1 µM in [12] was < 5 µL/min/mg. Further, the CL free in the series with Canis familiaris [13] is 56.7 mL/min/kg.
As for `COc1cc(-c2cccc(C(F)(F)F)c2)ccc1-n1c(=O)ccc2cc(S(=O)(=O)Nc3ncccn3)ccc21`, the results for the microsomal CLint at 1 µM in series [1], in series [3] and in series [12] were 5 µL/min/mg, 12 µL/min/mg and < 5 µL/min/mg, respectively. Further, the Vd was 2.5 L/kg in [2] and 0.47 L/kg in [5]. Besides, the half-life was 4.6 h in series [4] and 34 h in series [8]. Besides, the results for the clearance in series [6] and in [10] were 7 mL/min/kg and 0.167 mL/min/kg, respectively. Also, the CL free was 883 mL/min/kg with Rattus norvegicus [7] and 12.8 mL/min/kg with Canis familiaris [13]. Also, the bioavailability in [9] amounted to 83%; in [11], 79%. Moreover, the Drug uptake result with Plasma is listed as “Dose-dependent effect”.
`COc1cc(C(F)(F)F)ccc1N1CCOc2cc(S(=O)(=O)Nc3nccs3)ccc21` had a clearance in [6] of 4 mL/min/kg. Also, the CL free with Rattus norvegicus [7] is 667 mL/min/kg.
One may read the Vdss as the apparent volume that relates the amount in the body to the concentration in plasma or blood. One may read the Tmax as the time from dosing to the highest level. What is called AUC is concentration integrated over time. `COc1cc(-c2cccc(F)c2)c(F)cc1-n1c(=O)ccc2cc(S(=O)(=O)Nc3ccon3)ccc21` (atropisomer P): the Stability result in series [18] is “Stable”; in series [19], “Unstable”; in series [27], “Unstable”; in series [31] it was “Stable”; in [32], “Unstable”. For the same compound, the Vdss with Rattus norvegicus [20] worked out at 1.8 L/kg; with Canis familiaris [24] it was 0.14 L/kg. Moreover, the figures for the time of peak concentration (Tmax) in series [21] and in series [26] were 4 h and 2.7 h, respectively. In addition, the AUC in series [22] is 600 µM·h; in [29] it was 65 µM·h. Besides, the t1/2 with Rattus norvegicus [23] amounted to 2.6 h; in the series on Canis familiaris [28] it was 4 h. The CL in the series with Rattus norvegicus [25] is 3.17 mL/min/kg; with Canis familiaris [30], 0.075 mL/min/kg. Besides, the CL free in the series with Rattus norvegicus [7] was 917 mL/min/kg; in the series on Canis familiaris [13], 33 mL/min/kg. For the same compound, the bioavailability in series [9] was found to be 66%; in series [11] it was 62%.

(Values after ChEMBL document CHEMBL4011607 (J Med Chem, 2017).)
